Assay results collected from several papers.
PDPK1: 3-phosphoinositide-dependent protein kinase 1 (PDPK1, Homo sapiens, UniProt O15530)
PRSS1: Serine protease 1 (PRSS1, Homo sapiens, UniProt P07477)

SMILES	target	assay	setting	quantity	result
CC[C@H](C)[C@H](NC(=O)[C@H](CO)NC(=O)CNC(=O)[C@@H](NC(=O)[C@@H](NC(=O)[C@@H](NC(=O)CN)[C@@H](C)O)C(C)C)[C@@H](C)O)C(=O)N[C@@H](CC(C)C)C(=O)N[C@H](C(=O)N1CCC[C@H]1C(=O)N[C@H](C(=O)N[C@@H](CC(=O)O)C(=O)N[C@@H](Cc1ccc(O)cc1)C(=O)NCC(=O)N[C@H]1CSSC[C@@H](C(=O)N[C@@H](CO)C(=O)N[C@H](C(=O)N[C@@H](C)C(=O)N[C@@H](CCSC)C(=O)N[C@@H](Cc2ccc(O)cc2)C(=O)NCC(=O)NCC(=O)N[C@H](C(=O)N[C@H](C(=O)N[C@@H](CC(=O)O)C(=O)N2CCC[C@H]2C(=O)N[C@H](C(=O)N[C@@H](CCCNC(=N)N)C(=O)N[C@@H](Cc2ccccc2)C(=O)N2CCC[C@H]2C(=O)N[C@@H](CC(N)=O)C(=O)N[C@@H](C)C(=O)N[C@@H](Cc2c[nH]c3ccccc23)C(=O)N[C@@H](CCCNC(=N)N)C(=O)N[C@@H](CCC(=O)O)C(=O)N[C@@H](CC(C)C)C(=O)O)[C@@H](C)CC)[C@@H](C)CC)C(C)C)C(C)C)NC(=O)[C@H](CC(C)C)NC(=O)[C@H](Cc2ccccc2)NC(=O)[C@@H]2CCCN2C(=O)[C@H](CC(N)=O)NC(=O)[C@H](Cc2ccccc2)NC1=O)[C@@H](C)CC)[C@@H](C)O	Chymotrypsinogen A (Bos taurus, UniProt P00766)	enzyme activity, inhibitor, fluorescence		IC50	> 100 µM
O=C(O)[C@H]1/C(=C/CO)O[C@@H]2CC(=O)N21	Carbapenem-hydrolyzing beta-lactamase KPC (KPC-2, Klebsiella pneumoniae, UniProt Q9F663)	enzyme activity, inhibitor, absorbance	pH 7, with preincubation	IC50	249 µM
O=C(O)C(F)(F)C(F)(F)C(F)(F)C(F)(F)C(F)(F)C(F)(F)C(F)(F)F	Aldo-keto reductase family 1 member C1 (AKR1C1, Homo sapiens, UniProt Q04828)	enzyme activity, inhibitor		IC50	≥ 50 µM
COC(=O)c1cc(N(C)C(=O)c2ccn3ncc(-c4ccc(C(=O)O)cc4)c3c2)ccc1Cl	PDPK1	enzyme activity, inhibitor		IC50	> 30 µM
CCC(C(=O)Nc1cc(NC2CCNC2)ccc1C)n1cc(Br)cc2nc(SCc3ccc(F)cc3)nc1-2 (centres unmarked)	PRSS1	enzyme activity, inhibitor		IC50	> 100 µM
CNC(=O)c1ccc(-c2cnn3ccc(C(=O)N(C)c4ccc(Cl)c(C(=O)O)c4)cc23)cc1	PDPK1	enzyme activity, inhibitor		IC50	> 30 µM
CCC(C(=O)Nc1cc(NC2CCOCC2)ccc1C)n1cc(Br)cc2nc(SCc3ccc(F)cc3)nc1-2 (centres unmarked)	PRSS1	enzyme activity, inhibitor		IC50	> 100 µM
C=CCc1ccc(OC)cc1	OR8H1 (Homo sapiens, UniProt Q8NGG4)	cAMP, agonist, luciferase		EC50	> 600 µM
